Results from ChEMBL document CHEMBL1149758, “N-[2-(5,5-dimethyl-1,3-dioxane-2-yl)ethyl]amino acids: their synthesis, anti-inflammatory evaluation and QSAR analysis” (Eur J Med Chem, 2008).
Calls of active or inactive are those of the source. The calls are words filed in the database; no cut-off is given here.

The compounds below were run on Mus musculus (assay: Antiinflammatory activity against xylene-induced ear edema in ICR mouse at 20 mg/kg, po).
Assay type: functional, organism-based
Design: dose 20 mg/kg
Outline: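 Mice dosed orally with compound suspended in CMC (2.0 mg/mL), vehicle group given CMC, aspirin in CMC as positive control; 30 min later 0.03 mL xylene applied to both surfaces of right ear, left ear untreated. After 2 h mice killed, 7 mm ear punches weighed; edema = right minus left section weight, expressed as % inhibition. n = 11; ANOVA, p < 0.05.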

Row | SMILES | Activity
1 | CC[C@H](C)[C@H](NCCC1OCC(C)(C)CO1)C(=O)O | Active
2 | CC1(C)COC(CCN[C@@H](Cc2c[nH]c3ccccc23)C(=O)O)OC1 | Active
3 | CC1(C)COC(CCN[C@@H](CC(=O)O)C(=O)O)OC1 | Active
4 | CC(C)C[C@H](NCCC1OCC(C)(C)CO1)C(=O)O | Active
5 | CC1(C)COC(CCN[C@@H](Cc2c[nH]cn2)C(=O)O)OC1 | Active
6 | CC1(C)COC(CCN[C@@H](Cc2ccc(O)cc2)C(=O)O)OC1 | Active
7 | CC1(C)COC(CCN[C@@H](CCC(=O)O)C(=O)O)OC1 | Active
8 | CC1(C)COC(CCN[C@@H](CCCNC(=N)N)C(=O)O)OC1 | Active
9 | CC1(C)COC(CCN[C@@H](Cc2ccccc2)C(=O)O)OC1 | Active
10 | CC1(C)COC(CCN[C@@H](CO)C(=O)O)OC1 | Active
11 | C[C@@H](O)[C@H](NCCC1OCC(C)(C)CO1)C(=O)O | Active
12 | CC1(C)COC(CCN[C@@H](CCCCN)C(=O)O)OC1 | Active
13 | CSCC[C@H](NCCC1OCC(C)(C)CO1)C(=O)O | Active
14 | CC1(C)COC(CCN[C@@H](CCC(N)=O)C(=O)O)OC1 | Active
15 | C[C@H](NCCC1OCC(C)(C)CO1)C(=O)O | Active
16 | CC(C)[C@H](NCCC1OCC(C)(C)CO1)C(=O)O | Active
17 | CC1(C)COC(CCNCC(=O)O)OC1 | Active
18 | CC1(C)COC(CCN[C@@H](CC(N)=O)C(=O)O)OC1 | Active
19 | CC1(C)COC(CCN2CCC[C@H]2C(=O)O)OC1 | Active
